High-throughput results (PubChem)
Shown are actives, neighbours in structure and some others; about 1.5% of the full set was active somewhere.
APJ agonist: agonists of human apelin receptor APJ, primary screen, CHO-K1 cells, PathHunter beta-arrestin, luminescence; P35414; 0% DMSO wells, 100% apelin; activation, % at 20 µM; 0.11% of 330,000 active;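 active means activation more than six SD over the plate average, tested at 20 µM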
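assay system = CHO-K1 APJ beta-arrestin complementation cell line | input = cell density 1000 per well | dosing = compound 20 µM once, DMSO 1% | timing = compound 90 min 25 °C, reagent 1 h | measured by = luminescence from split beta-galactosidase complementation, Galacton Star/Emerald II substrate | read-out basis = APJ agonist activity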
APJ antag: antagonists of human apelin receptor APJ, primary screen, CHO-K1 cells, beta-arrestin complementation, luminescence; 0.32% of 330,000 active; inhibition, % at 20 µM; P35414; AID 2521, 2010;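 active means inhibition above about 40% at 20 µM, limit read from the data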;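 further: cells challenged with 10 nM apelin-13 agonist together with compound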
EBI2 antag: EBI2 receptor antagonists, beta-arrestin recruitment, primary screen, cell-based, luminescence, 7a,25-OHC stimulation, uHTS. G-protein coupled receptor 183 (Homo sapiens), P32249. 7a,25-OHC stimulated. inhibition, % at 5 µM. 0.81% of 360,000 active. AID 651636, 2012; in the data active means inhibition above about 38%;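 further: enzyme fragment complementation signal reports receptor beta-arrestin coupling in cells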
CXCR6 inh: CXCR6 receptor inhibitors, primary screen, cell-based, beta-arrestin, luminescence, CHO-K1 PathHunter, 1536-well | C-X-C chemokine receptor type 6 (Homo sapiens), O00574 | inhibition, % at 20 µM | 0.36% of 360,000 active | AID 602244, 2012; in the data active means inhibition above about 34%, passing the limit was not always enough;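 further: antagonist mode with CXCL16 agonist at 10 nM final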
CCR6 antag: CCR6 receptor antagonists, primary screen, cell-based, CHO-K1, luminescence, beta-arrestin, uHTS; CHO-K1 CCR6 PathHunter beta-arrestin, CCL20-stimulated; inhibition, % at 20 µM; 0.49% of 340,000 active;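 active means compounds whose inhibition of the agonist-driven luminescence signal at 20 µM reaches about 50%, limit read from the data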;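 further: cells stimulated with CCL20 at 14 nM final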
Target sequence (P51684 whole entry, looked up): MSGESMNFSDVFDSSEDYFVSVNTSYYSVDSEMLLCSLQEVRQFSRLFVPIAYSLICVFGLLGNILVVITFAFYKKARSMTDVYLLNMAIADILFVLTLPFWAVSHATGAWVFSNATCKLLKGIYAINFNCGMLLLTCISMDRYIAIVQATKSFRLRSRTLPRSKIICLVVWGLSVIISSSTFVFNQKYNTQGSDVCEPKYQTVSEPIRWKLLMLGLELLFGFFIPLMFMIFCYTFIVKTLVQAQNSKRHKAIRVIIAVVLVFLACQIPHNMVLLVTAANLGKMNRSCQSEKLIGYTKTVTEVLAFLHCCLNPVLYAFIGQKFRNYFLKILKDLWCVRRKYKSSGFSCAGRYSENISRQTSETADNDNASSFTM
APJ antag conf: APJ antagonists blocking beta-arrestin recruitment, confirmation, cell-based, luminescence, single concentration, uHTS hits; inhibition, % at 20 µM; shares compounds with APJ antag; 66% of 950 active; antagonist mode; in the data active means inhibition above about 50%
Large screens that a line does not name were inactive (follow-up assays come after a bar, where shown).

COc1ccc(C=C2C(=O)c3ccccc3C2=O)cc1O	APJ antag 44.6 | APJ antag conf 59.4
ON1C2CCCCC2N(O)C1c1ccccc1C(F)(F)F (stereo not drawn)	APJ antag 48.2, CCR6 antag 56.3 | APJ antag conf inactive
COc1ccc(OC)c(C=C2CCc3ccccc3C2=O)c1	none (no result: APJ agonist, APJ antag, CCR6 antag)
CCc1nc2cccnc2n1-c1ccc(CC(=O)NCCOC)cc1	none
CCOC(=O)c1c(-c2ccc(-c3ccccc3)cc2)csc1NC(=O)CNCCN(C)C	APJ antag 42.9, CCR6 antag 78.3 | APJ antag conf 95.7
O=C(C1CCN(S(=O)(=O)c2cnc[nH]2)CC1)N1CCn2c1nc1ccccc12	APJ antag 61, CXCR6 inh 56, CCR6 antag 67 | APJ antag conf 101
Cc1ccc(C)c(NC(=S)Nc2cccc3cnccc23)c1	none
CCOc1ccc(N=C2C(=O)Nc3ccc(C)c(Br)c32)cc1	APJ antag 79, CXCR6 inh 73, CCR6 antag 102 | APJ antag conf 146
Cc1ccc(NC(=S)NNc2ncc(C(F)(F)F)cc2Cl)c(C)c1	APJ antag 53, CXCR6 inh 65, CCR6 antag 81 | APJ antag conf inactive
O=[N+]([O-])c1ccc(S(=O)(=O)c2ccccc2)nc1	APJ antag 43, CXCR6 inh 52, CCR6 antag 71 | APJ antag conf 51
O=C(O)COc1ccccc1/C=C1\C(=O)Nc2ccc(Br)cc21	none
O=C(NNc1cc(Br)c(O)c(Br)c1)c1ccccc1	APJ antag 96.2, CXCR6 inh 59.0, CCR6 antag 86.8 | APJ antag conf 136.8
CC1=NN(c2ccc(C(=O)O)cc2)C(=O)/C1=C/c1ccc(-c2ccccc2F)o1	none (no result: CCR6 antag)
O=C(C1=C(O)C(=O)N(CCN2CCOCC2)C1c1cccs1)c1cc2ccccc2o1 (stereo not drawn)	APJ antag 55.6 | APJ antag conf inactive
Cc1cccc2c1N(CCCOc1ccccc1)C(=O)C2=O	APJ antag 44.4 | APJ antag conf 75.7
C[N+](C)(CC#Cc1ccccc1)CC(=O)c1ccccc1	none
CSc1ncccc1C(=O)OCC(=O)c1ccc(S(=O)(=O)N2CCCCC2)cc1	APJ antag 46 | APJ antag conf inactive
CC(C)CC(NC(=O)C(NC(=O)OC(C)(C)C)C(C)C)C(N)=O (stereo not drawn)	none
NC(=O)C1CCN(c2oc(-c3cccs3)nc2S(=O)(=O)c2ccc(Br)cc2)CC1	none
Cc1ccc2oc(/N=C(\N)NC(=O)C(C)(C)C)nc2c1	APJ antag 54, CXCR6 inh 71, CCR6 antag 70 | APJ antag conf inactive
COc1cc(NS(=O)(=O)c2ccc(NC(=S)Nc3ccccc3)cc2)nc(OC)n1	none
Clc1ccc(-n2nnnc2CN2CCOCC2)cc1Cl	none
CN(/N=C/c1cc([N+](=O)[O-])ccc1O)c1ccccc1	APJ antag 41.8, CXCR6 inh 48.5, CCR6 antag 63.6 | APJ antag conf 62.7
CCCn1nc([N+](=O)[O-])c(C(C#N)c2nc3ccccc3s2)c(Cl)c1=O (stereo not drawn)	APJ antag 61.9, CCR6 antag 50.5 | APJ antag conf 66.2
CC1(C(=O)NS(=O)(=O)c2ccc(Br)cc2)CCN1C(=O)CCC1CCCC1 (stereo not drawn)	none (no result: APJ agonist, APJ antag, CCR6 antag)
CNc1c2cccc(C)c2nc2c(C(=O)NCCN(C)C)cccc12	none (no result: APJ agonist, APJ antag)
Cc1ccc2[nH]c(O)c(N=Nc3ccccc3[N+](=O)[O-])c2c1	none (no result: APJ agonist, APJ antag)
COc1cc(/C=C2\SC(=S)N(NC(=O)c3ccccc3OC)C2=O)ccc1O	APJ antag 66, CXCR6 inh 50, CCR6 antag 66 | APJ antag conf 100
COc1cc(/C=C2\SC(=S)N(NC(=O)c3cccc(O)c3)C2=O)ccc1O	APJ antag 41, CXCR6 inh 42, CCR6 antag 56 | APJ antag conf 95
COCCN1C(=O)c2ccc(C(=O)Nc3cccnc3)cc2C1=O	none
Cc1[nH]c2ccccc2c1/C=N/NS(=O)(=O)c1ccccc1	none
COc1cc(/C=C/c2ccc3cccc(OC)c3n2)c(O)c([N+](=O)[O-])c1	APJ antag 44.4, CXCR6 inh 42.0, CCR6 antag 53.8 | APJ antag conf 73.8
